Measured values from ChEMBL document CHEMBL1671729, “In vivo protection provided by a synthetic new alpha-galactosyl ceramide analog against bacterial and viral infections in murine models” (2010).
The source made the active and inactive calls. The rule behind the calls is not given here.

Tests used:
[1] = test system: Japanese encephalitis virus; assay: Antiviral activity against Japanese encephalitis virus RP-9 infected in CD8-alpha chain-knockout immunodeficient C57BL/6 mouse assessed as mouse survival rate at 1 ug, ip administered one day before and 1 day after viral infection measured after 25 days post infection relative to solvent treated control; assay type: functional
[2] = test system: Japanese encephalitis virus; assay: Antiviral activity against Japanese encephalitis virus RP-9 infected in C57BL/6 mouse assessed as mouse survival rate at 1 ug, ip administered one day before and 1 day after viral infection measured after 25 days post infection relative to solvent treated control; assay type: functional
[3] = test system: Japanese encephalitis virus; assay: Antiviral activity against Japanese encephalitis virus RP-9 infected in C57BL/6 mouse assessed as mouse survival rate at 1 ug, ip administered one day after viral infection measured after 25 days post infection relative to solvent treated control; assay type: functional
[4] = test system: Japanese encephalitis virus; assay: Antiviral activity against Japanese encephalitis virus RP-9 infected in Ig-mu chain-knockout immunodeficient C57BL/6 mouse assessed as mouse survival rate at 1 ug, ip administered one day before and 1 day after viral infection measured after 25 days post infection relative to solvent treated control; assay type: functional, organism-based
[5] = test system: Japanese encephalitis virus; assay: Antiviral activity against Japanese encephalitis virus RP-9 infected in Stat-1-knockout immunodeficient C57BL/6 mouse assessed as mouse survival rate at 1 ug, ip administered one day before and 1 day after viral infection measured after 25 days post infection relative to solvent treated control; assay type: functional
[6] = test system: Japanese encephalitis virus; assay: Antiviral activity against Japanese encephalitis virus RP-9 infected in C57BL/6 mouse assessed as mouse survival rate at 1 ug, ip administered one day before viral infection measured after 25 days post infection relative to solvent treated control; assay type: functional
[7] = test system: Novosphingobium capsulatum; assay: Antibacterial activity against Sphingomonas capsulata ATCC 14666 infected in C57BL/6 mouse assessed as reduction in lung bacterial load at 50 ug/kg, ip administered 2 hrs post infection measured 24 hrs post infection; assay type: functional, organism-based
Staphylococcus aureus [8] = assay: Antibacterial activity against luminescent Staphylococcus aureus Xen29 infected in BALB/c mouse deep thigh wound infection model assessed as reduction in bacterial load at 150 ug/kg, ip administered 3 hrs post infection by iVIS in-vivo imaging system; assay type: functional, organism-based
In short: (§1)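 Female BALB/c mice were infected in the left posterior thigh muscle with 3 × 10^8 CFU luminescent S. aureus Xen29 in 200 μl PBS. Glycolipid at 150 μg/kg or vehicle was given i.p. at 3 h, 0 h or 6 h post-infection. Live mice were imaged at 48 h, and RLU per mouse was compared by one-way ANOVA with Tukey posttest.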

[9] = test system: Japanese encephalitis virus; assay: Antiviral activity against Japanese encephalitis virus RP-9 infected in C57BL/6 mouse assessed as mouse survival rate at 1 ug, ip administered simultaneously with viral infection measured after 25 days post infection relative to solvent treated control; assay type: functional
Staphylococcus aureus [10] = assay: Antibacterial activity against luminescent Staphylococcus aureus Xen29 infected in BALB/c mouse deep thigh wound infection model assessed as reduction in bacterial load at 150 ug/kg, ip administered immediately after infection measured 48 hrs post infection by iVIS in-vivo imaging system; assay type: functional, organism-based; in short: as §1
Staphylococcus aureus [11] = assay: Antibacterial activity against luminescent Staphylococcus aureus Xen29 infected in BALB/c mouse deep thigh wound infection model assessed as reduction in bacterial load at 150 ug/kg, ip administered 6 hr post infection after infection measured 48 hrs post infection by iVIS in-vivo imaging system; assay type: functional, organism-based; in short: as §1
[12] = test system: Novosphingobium capsulatum; assay: Antibacterial activity against Sphingomonas capsulata ATCC 14666 infected in C57BL/6 mouse assessed as reduction in lung bacterial load at 100 ug/kg, ip administered 2 hrs post infection measured 24 hrs post infection; assay type: functional, organism-based

| Structure (SMILES) | Survival [2] [%] | inhibition [7] | inhibition (Staphylococcus aureus [8]) | inhibition [12] | further results |
| --- | --- | --- | --- | --- | --- |
| CCCCCCCCCCCCCC[C@@H](O)[C@@H](O)[C@H](CO[C@H]1O[C@H](C(=O)O)[C@H](O)[C@H](O)[C@H]1O)NC(=O)CCCCCCCCCCc1ccc(F)cc1 | 71 | Active | Active | – | Survival [1]: 22%; Survival [3]: 25%; Survival [4]: inactive; Survival [5]: 0%; Survival [6]: 60%; Survival [9]: 60% |
| CCCCCCCCCCCCCC[C@@H](O)[C@@H](O)[C@H](CO[C@H]1O[C@H](C(=O)O)[C@H](O)[C@H](O)[C@H]1O)NC(=O)CCCCCCCCCCc1ccc(Oc2ccc(F)cc2)cc1 | 64 | Active | Active | – | Survival [3]: 20%; inhibition (Staphylococcus aureus [10]): Active; Survival [4]: inactive; Survival [5]: 23%; Survival [6]: 80%; inhibition (Staphylococcus aureus [11]): inactive; Survival [9]: 40% |
| CCCCCCCCCCCCCCCCCCCCCCCCCC(=O)N[C@@H](CO[C@H]1O[C@H](CO)[C@H](O)[C@H](OS(=O)(=O)O)[C@H]1O)[C@H](O)[C@H](O)CCCCCCCCCCCCCC | – | – | – | inactive | – |
| CCCCCCCCCCCCCC[C@@H](O)[C@@H](O)[C@H](CO[C@H]1O[C@H](CO)[C@H](O)[C@H](O)[C@H]1O)NC(=O)CCCCCCCCCCc1ccccc1 | – | – | – | Active | – |
| CCCCCCCCCCCCCC[C@@H](O)[C@@H](O)[C@H](CO[C@H]1O[C@H](CO)[C@H](O)[C@H](O)[C@H]1O)NC(=O)CCCCCCCc1ccccc1 | – | – | – | Active | – |
| CCCCCCCCCCCCCCCCCCCCCCCCCC(=O)N[C@@H](CO[C@H]1O[C@H](CO)[C@H](O)[C@H](O)[C@H]1O)[C@H](O)[C@H](O)CCCCCCCCCCCCCC [RGI-7000] | 57 | – | Active | Active | – |
| CCCCCCCCCCCCCC[C@@H](O)[C@@H](O)[C@H](CO[C@H]1O[C@H](CO)[C@H](O)[C@H](O)[C@H]1O)NC(=O)CCCCCCCc1ccc(F)cc1 | 57 | Active | – | – | – |
| CCCCCCCCCCCCCCC[C@@H](O)[C@H](CO[C@H]1O[C@H](C(=O)O)[C@H](O)[C@H](O)[C@H]1O)NC(=O)CCCCCCCCCCCCC | – | – | – | inactive | – |
| CCCCCCCCCCCCCCCCCCCCCCCC(=O)N[C@@H](CO[C@H]1O[C@H](CO)[C@H](O)[C@H](O)[C@H]1O)[C@H](O)[C@H](O)CCCCC | – | – | – | inactive | – |
| CCCCCCCCCCCCCCCCCCCCCCCCCC(=O)N[C@@H](CO[C@H]1O[C@H](C(=O)O)[C@H](O)[C@H](O)[C@H]1O)[C@H](O)[C@H](O)CCCCCCCCCCCCCC | – | – | – | Active | – |
